Data reported in ChEMBL document CHEMBL3585273, “Discovery of Tricyclic Clerodane Diterpenes as Sarco/Endoplasmic Reticulum Ca(2+)-ATPase Inhibitors and Structure-Activity Relationships” (J Nat Prod, 2015).

How the values were obtained:
[1] = target: T1, Sarcoplasmic/endoplasmic reticulum calcium ATPase 1 (Oryctolagus cuniculus, UniProt P04191); assay: Binding affinity to rabbit hind leg muscle SERCA1a by pyruvate kinase and lactate dehydrogenase coupled assay
Outline: (§1)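 Rabbit skeletal muscle SR-purified SERCA1a (1 mg/mL) equilibrated in E2 state: 1 mM EGTA, 1 mM Mg2+, 10 mM Tes pH 7.5, 100 mM KCl. 10 μg protein plus compound (1.25–100 μM) preincubated 5 min at 23 °C in ATP-regenerating medium (0.1 mM Ca2+, 1 mM PEP, pyruvate kinase, lactate dehydrogenase, 0.175 mM NADH). Started with 5 mM Mg-ATP; A340 read over 6 min; three repeats.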

[2] = target: T1, Sarcoplasmic/endoplasmic reticulum calcium ATPase 1; assay: Binding affinity to rabbit skeletal muscle SERCA1a preincubated for 5 mins followed by Mg-ATP addition measured over 6 mins by spectrophotometric analysis; outline: as §1
CCRF-CEM = assay: Cytotoxicity against human CCRF-CEM cells assessed as cell viability after 24 hrs by MTT assay; format: functional, cell-based
Outline: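 Human acute lymphoblastic leukemia CCRF-CEM cells seeded at 4 × 10^4 cells/well and exposed 24 h to a range of compound concentrations. Viability read by MTT. Doxorubicin served as positive control and 0.1% DMSO as solvent control. IC50 derived by nonlinear regression. Data are means ± SD of three independent experiments.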

Sus scrofa = organism: Sus scrofa; assay: Inhibition of pig kidney outer medulla Na+,K+-ATPase at 50 uM relative to control
Outline: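 Purified pig kidney outer medulla Na+,K+-ATPase membranes. Steady-state activity at 37 °C in 130 mM NaCl, 20 mM KCl, 4 mM MgCl2, 3 mM ATP, 20 mM histidine pH 7.4. Read-out is phosphate liberation, with 1 mM ouabain as the nonspecific ATPase blank. Compounds tested over 1–50 μM.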

[3] = Inhibition of Wistar rat stomach H+,K+-ATPase after 1 hr

T1 sequence (P04191 whole entry): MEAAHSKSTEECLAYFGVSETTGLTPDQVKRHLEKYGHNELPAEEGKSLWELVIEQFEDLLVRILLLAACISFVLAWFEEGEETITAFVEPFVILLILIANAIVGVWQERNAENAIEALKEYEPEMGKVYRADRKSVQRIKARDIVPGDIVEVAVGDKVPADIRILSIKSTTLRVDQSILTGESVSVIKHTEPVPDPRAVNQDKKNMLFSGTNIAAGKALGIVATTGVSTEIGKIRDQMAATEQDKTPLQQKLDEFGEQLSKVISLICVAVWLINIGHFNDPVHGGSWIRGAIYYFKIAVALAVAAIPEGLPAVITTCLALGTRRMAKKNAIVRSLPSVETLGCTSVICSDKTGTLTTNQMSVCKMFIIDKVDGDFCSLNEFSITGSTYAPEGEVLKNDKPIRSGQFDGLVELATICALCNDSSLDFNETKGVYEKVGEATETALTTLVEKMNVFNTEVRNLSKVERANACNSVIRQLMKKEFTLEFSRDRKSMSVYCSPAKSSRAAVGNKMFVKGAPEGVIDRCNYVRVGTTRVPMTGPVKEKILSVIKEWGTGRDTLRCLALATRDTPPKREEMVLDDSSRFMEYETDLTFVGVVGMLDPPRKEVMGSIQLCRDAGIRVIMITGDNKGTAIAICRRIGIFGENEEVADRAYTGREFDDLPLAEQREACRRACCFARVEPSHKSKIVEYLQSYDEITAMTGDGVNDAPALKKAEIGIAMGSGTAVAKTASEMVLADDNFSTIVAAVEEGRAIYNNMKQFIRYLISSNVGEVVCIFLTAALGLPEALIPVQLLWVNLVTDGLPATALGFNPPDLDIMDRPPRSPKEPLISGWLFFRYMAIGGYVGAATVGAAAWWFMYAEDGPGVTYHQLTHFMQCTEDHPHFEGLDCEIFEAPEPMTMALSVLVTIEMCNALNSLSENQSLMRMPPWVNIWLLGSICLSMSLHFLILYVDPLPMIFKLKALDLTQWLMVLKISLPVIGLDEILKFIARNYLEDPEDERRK

Row | Kd [2] | Molecule | IC50 (CCRF-CEM) | also measured
1 | 31.5 µM | C=CC(=C)[C@H](O)C[C@]1(C)[C@H](C)C[C@H](OC(=O)CC(O)CCCCCCCCC)[C@@]23C(=C[C@H](O)C[C@@H]12)[C@@H](OC(C)=O)O[C@H]3OC(C)=O (stereo partly drawn) | – | –
2 | > 100 µM | C=C/C(C)=C/C[C@]1(C)[C@H](C)[C@@H](O)[C@H](O)[C@@]23C(=C[C@H](OC)C[C@@H]12)[C@@H](O)O[C@H]3O | 4.3 µM | inhibition (Sus scrofa): 6.55%
3 | 48.1 µM | C=CC(=C)CC[C@]1(C)[C@H](C)C[C@H](OC(=O)/C=C/c2ccccc2)[C@@]23C(=C[C@H](O)C[C@@H]12)[C@@H](OC(C)=O)O[C@H]3OC(C)=O | – | –
4 | 20.1 µM | C=C/C(C)=C/C[C@]1(C)[C@H](C)C[C@H](OC(C)=O)[C@@]23C(=C[C@H](OC(=O)c4ccc(O)cc4)C[C@@H]12)[C@@H](OC(C)=O)O[C@H]3OC(C)=O | 1.2 µM | –
5 | 103 µM | C=CC(=C)CC[C@]1(C)[C@H](C)CC[C@@]23C(C[C@H](OC(C)=O)C[C@@H]12)[C@@H](OC(C)=O)O[C@H]3OC(C)=O (stereo partly drawn) | 12 µM | –
6 | 10.1 µM | C=C/C(C)=C/C[C@]1(C)[C@H](C)[C@@H](OC(=O)CCC)[C@H](O)[C@@]23C(=C[C@H](OC)C[C@@H]12)[C@@H](OC(=O)CCC)O[C@H]3OC(C)=O | 0.7 µM | inhibition (Sus scrofa): 4.41%

Further lines, the molecule ahead of its results:

Row | Molecule | Kd [2] | IC50 (CCRF-CEM) | also measured
7 | C[C@H]1O[C@@H](O[C@H]2CC[C@@]3(C)[C@@H](CC[C@]4(C)[C@@H]3C=C[C@]35OC[C@@]6(CCC(C)(C)C[C@H]63)[C@H](O)C[C@]54C)[C@]2(C)CO)[C@H](O)[C@@H](O[C@@H]2O[C@H](CO)[C@@H](O)[C@H](O)[C@H]2O)[C@@H]1O | – | – | Kd [1]: 50 µM
8 | C=CC(=C)CC[C@]1(C)[C@H](C)C[C@H](OC(=O)CC(O)CCCCCCCCC)[C@@]23C(=C[C@H](O)C[C@@H]12)[C@@H](OC(C)=O)O[C@H]3OC(C)=O (stereo partly drawn) | 7.5 µM | – | inhibition (Sus scrofa): 26.3%
9 | C=CC(=C)CC[C@]1(C)[C@H](C)C[C@H](O)[C@@]23C(=C[C@@H](OC(=O)/C=C/c4ccccc4)C[C@@H]12)[C@@H](OC(C)=O)O[C@H]3OC(C)=O | 32.1 µM | – | –
10 | C[C@H](C[C@H](O)[C@H]1OC1(C)C)C1=C2C[C@H](O)[C@H]3[C@@]4(C)CCC(=O)C(C)(C)[C@@H]4CC[C@]3(C)[C@@]2(C)CC1 [ALISOL B] | – | – | Kd [1]: 27 µM
11 | C=C/C(C)=C/C[C@]1(C)[C@H](C)CC[C@@]23C(=CC(=O)C[C@@H]12)[C@@H](OC(C)=O)O[C@H]3OC(C)=O | 96.5 µM | – | –
12 | IVERMECTIN | – | – | IC50 [3]: 7.59 µM
13 | CC(=O)O[C@H]1O[C@@H](OC(C)=O)[C@]23C1=C[C@H](O)C[C@H]2[C@](C)(CCC1=CCOOC1)[C@H](C)C[C@@H]3OC(=O)/C=C/c1ccccc1 | 22.3 µM | – | –
14 | C=C/C(C)=C/C[C@]1(C)[C@H](C)C[C@H](O)[C@@]23C(=C[C@H](OC(=O)c4ccc(O)cc4)C[C@@H]12)[C@@H](OC(C)=O)O[C@H]3OC(C)=O [CASEARBORIN D] | 2 µM | 1.1 µM | inhibition (Sus scrofa): 23.8%
